Results on 37 compounds are retold here after ChEMBL document CHEMBL4346686, “Discovery and biological evaluation of novel androgen receptor antagonist for castration-resistant prostate cancer” (Eur J Med Chem, 2019).

Assay [1] can be described thus: Antiproliferative activity against human LNCaP-AR cells assessed as reduction in cell viability incubated for 6 days by CCK8 assay. It counts as functional, cell-based. The settings on record: 144 h. In outline: (§1)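 Cells seeded (2×10^4 per well for VCaP, 1–3×10^3 for the others) and compound added after 24 h as a 9-point, 3-fold serial dilution. Exposure 6 days, then CCK-8 for 1–4 h and absorbance at 450 nm. IC50 from curve fit, mean of at least two independent experiments run in duplicate.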

A further assay has as its system CWR22R. Kind of assay: Antiproliferative activity against human 22Rv1 cells assessed as reduction in cell viability incubated for 6 days by CCK8 assay. It counts as functional, cell-based. The settings on record: 22Rv1, 144 h. The procedure, abridged:
as §1

The next assay relates to VCaP. Description: Antiproliferative activity against human VCaP cells assessed as reduction in cell viability incubated for 6 days by CCK8 assay. The settings on record: 144 h. It counts as functional, cell-based. In outline: as §1
Another assay has as its system PC-3. Description: Antiproliferative activity against human PC3 cells assessed as reduction in cell viability incubated for 6 days by CCK8 assay. The settings on record: PC-3, 144 h. It counts as functional, cell-based. In outline: as §1
The target in assay [2] is T1, Androgen receptor (Homo sapiens) (UniProt P10275).
T1 sequence (whole entry): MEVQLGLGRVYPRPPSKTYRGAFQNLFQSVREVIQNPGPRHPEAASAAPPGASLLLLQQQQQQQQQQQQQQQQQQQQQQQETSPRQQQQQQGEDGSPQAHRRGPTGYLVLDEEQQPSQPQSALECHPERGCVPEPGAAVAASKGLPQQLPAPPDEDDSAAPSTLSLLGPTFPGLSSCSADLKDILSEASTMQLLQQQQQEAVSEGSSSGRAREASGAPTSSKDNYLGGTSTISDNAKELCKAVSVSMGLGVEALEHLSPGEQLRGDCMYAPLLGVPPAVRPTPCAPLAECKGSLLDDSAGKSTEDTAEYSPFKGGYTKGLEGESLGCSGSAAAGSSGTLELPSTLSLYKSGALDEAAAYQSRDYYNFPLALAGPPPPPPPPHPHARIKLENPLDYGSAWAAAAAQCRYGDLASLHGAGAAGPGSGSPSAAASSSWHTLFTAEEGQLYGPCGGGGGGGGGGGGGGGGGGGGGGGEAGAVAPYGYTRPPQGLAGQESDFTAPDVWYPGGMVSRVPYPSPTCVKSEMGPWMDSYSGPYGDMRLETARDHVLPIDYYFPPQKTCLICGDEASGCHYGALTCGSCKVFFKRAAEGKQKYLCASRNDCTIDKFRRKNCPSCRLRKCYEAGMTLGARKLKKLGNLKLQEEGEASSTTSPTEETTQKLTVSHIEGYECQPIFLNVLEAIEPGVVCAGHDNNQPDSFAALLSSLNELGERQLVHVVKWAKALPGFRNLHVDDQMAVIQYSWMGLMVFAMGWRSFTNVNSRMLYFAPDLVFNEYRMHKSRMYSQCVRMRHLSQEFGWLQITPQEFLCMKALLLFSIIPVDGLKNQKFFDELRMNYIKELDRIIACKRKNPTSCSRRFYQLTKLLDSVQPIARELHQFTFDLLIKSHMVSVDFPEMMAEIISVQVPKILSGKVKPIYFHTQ
Kind of assay: Antagonist activity at androgen receptor in human VCaP cells assessed as inhibition of R1881-induced FKBP5 mRNA expression at 5 uM after 24 hrs by qRT-PCR analysis. It counts as cell-based. The procedure, abridged:
(§2)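 VCaP cells kept 48 h in DMEM with 5% charcoal-stripped FBS, then treated 24 h with compound plus 0.2 nM R1881. RNA extracted with TRIzol, reverse-transcribed, and PSA or FKBP5 mRNA quantified by qRT-PCR normalized to GAPDH. Expressed relative to DMSO-treated samples; mean ± SD, n = 3, two-tailed t-test.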

The next assay has as its system L02. Description: Antiproliferative activity against human L02 cells assessed as reduction in cell viability incubated for 6 days by CCK8 assay. It counts as cell-based. The settings on record: L02, 144 h. In outline: as §1
Assay [3] concerns the target T1, Androgen receptor (Homo sapiens). Description: Antagonist activity at androgen receptor in human VCaP cells assessed as inhibition of R1881-induced PSA mRNA expression at 5 uM after 24 hrs by qRT-PCR analysis. It counts as cell-based. The procedure, abridged:
as §2

Each structure is given as a SMILES string. The source made the active and inactive calls. The rule behind the calls is not given here.

On to `N#Cc1ccc(N2CCc3cc(-c4cncnc4)ccc32)cc1C(F)(F)F`, for which the IC50 in assay [1] was 21 µM.

On to `CCN(c1ccc(C#N)c(Cl)c1)c1cc(-n2cnc3ccccc32)ccc1C`, for which the IC50 with CWR22R stood at 3.04 µM; in assay [1], 0.39 µM; in the assay on VCaP it was 8.56 µM; in the assay on PC-3 it was 8.16 µM.

Turning to `CCN(c1ccc(C#N)c(C(F)(F)F)c1)c1cc(-n2ccnc2)ccc1C`, the IC50 in the assay on CWR22R is 16.3 µM; in assay [1], 0.4 to 0.56 µM; in the assay on VCaP, 3.92 to 30 µM; in the assay with PC-3, over 30 µM.

Turning to `Cn1nccc1-c1cccc2c1CCCN2c1ccc(C#N)c(C(F)(F)F)c1`, the IC50 was 10.4 µM in the assay with CWR22R, 0.24 µM in assay [1], over 30 µM in the assay on VCaP and 9.8 µM with PC-3.

On to `CCN(c1ccc(C#N)c(Cl)c1)c1cc(-c2ccco2)ccc1C`, for which the IC50 in the assay on CWR22R is over 30 µM; in assay [1], 0.49 µM; with VCaP, over 30 µM; in the assay with PC-3, over 30 µM.

As to `Cc1noc(C)c1-c1cccc2c1CCCN2c1ccc(C#N)c(C(F)(F)F)c1`, the IC50 in assay [1] is 1.42 µM; in the assay with VCaP, over 30 µM.

Turning to `Cc1noc(C)c1-c1cccc(Oc2ccc(C#N)c(C(F)(F)F)c2)c1`, the IC50 in assay [1] came out at 1.67 µM.

In the case of `CCN(c1ccc(C#N)c(Cl)c1)c1cc(-c2cccnc2)ccc1C`, the inhibition result in assay [2] and in assay [3] was “Active” throughout. Also, the IC50 in the assay with L02 was found to be 12.7 µM; in the assay on CWR22R, 2 µM; in assay [1] it was 0.33 µM; with VCaP it was 1.27 µM; in the assay on PC-3 it was 11 µM.

In the case of `N#Cc1ccc(N2CCCc3c(-c4ccncc4)cccc32)cc1C(F)(F)F`, the IC50 with L02 was 6.38 µM; in the assay on CWR22R, 15 µM; in assay [1] it was 0.07 µM; in the assay on VCaP, over 30 µM; in the assay with PC-3 it was 28.7 µM.

`CCN(c1ccc(C#N)c(Cl)c1)c1cc(-c2cnc3ccccc3c2)ccc1C`: the IC50 in assay [1] came to 1.98 µM; in the assay with VCaP, 25.3 µM; in the assay on PC-3, 3.57 µM.

Consider `CCN(c1ccc(C#N)c(Cl)c1)c1cc(-n2cccn2)ccc1C`, for which the IC50 in the assay on CWR22R was over 30 µM; in assay [1], 0.29 µM; in the assay with VCaP, 2.34 µM; in the assay on PC-3, 15.7 µM.

Regarding `CCN(c1ccc(C#N)c(Cl)c1)c1cc(-c2cn[nH]c2)ccc1C`, the figures for the IC50 (with CWR22R; in assay [1]; with PC-3) were over 30 µM, 0.7 µM and 15.3 µM, respectively.

Take `CCN(c1cccc(-c2cncnc2)c1)c1ccc(C#N)c(Cl)c1`: the IC50 with CWR22R was over 30 µM; in assay [1] it was 0.36 µM; in the assay with VCaP, over 30 µM; in the assay with PC-3 it was over 30 µM.

Take `CCN(c1ccc(C#N)c(Cl)c1)c1cc(-c2ccc(F)nc2)ccc1C`: the IC50 in the assay on CWR22R was 16.5 µM; in assay [1], 0.41 µM; in the assay with VCaP, over 30 µM; with PC-3 it was over 30 µM.

Take `CCN(c1ccc(C#N)c(Cl)c1)c1cc(-c2cccs2)ccc1C`: the IC50 with CWR22R was 22 µM; in assay [1] it was 0.38 µM; with PC-3, over 30 µM.

As to `N#Cc1ccc(N2CCCc3c(-c4cccnc4)cccc32)cc1C(F)(F)F`, the IC50 in the assay on L02 was determined as 10.5 µM; in the assay with CWR22R, 12.3 µM; in assay [1], 0.12 µM; in the assay on VCaP, 13.5 µM; in the assay on PC-3 it was 7.97 µM.

`CCN(c1ccccn1)c1cc(-c2c(C)noc2C)ccc1C`: the IC50 in the assay with L02 came out at 4.42 µM; in the assay with CWR22R it was 5.43 µM; in assay [1] it was 0.63 µM; in the assay with VCaP, 0.87 µM; in the assay on PC-3 it was 4.8 µM.

Take `CCN(c1ccc(C#N)c(Cl)c1)c1cc(-c2ccccc2)ccc1C`: the IC50 in the assay on L02 is over 30 µM; in the assay on CWR22R it was over 30 µM; in assay [1], 2.78 µM; with VCaP, over 30 µM.

Take `N#Cc1ccc(N2CCc3cc(-c4cncnc4)ccc3C2)cc1C(F)(F)F`: in assay [1], the IC50 was 1.67 µM.

Regarding `CCN(c1ccc(C#N)c(Cl)c1)c1cc(-c2ccncc2)ccc1C`, the IC50 with L02 stood at 1.73 µM; in the assay on CWR22R, 1.03 µM; in assay [1], 0.48 µM; with VCaP, 2.9 µM; in the assay on PC-3, 3.58 µM.

As for `CCN(c1ccc(C#N)c(Cl)c1)c1cc(C2=CCCCC2)ccc1C`, the IC50 in assay [1] came out at 2.55 µM; with VCaP it was 20 µM.

Regarding `CCN(c1ccc(C#N)c(Cl)c1)c1cc(-c2c[nH]nc2C)ccc1C`, the 50% inhibitory concentration (IC50) is 5.78 µM in the assay with L02; 5.38 µM in the assay on CWR22R; 0.32 µM in assay [1]; 3.19 µM in the assay on VCaP; 9.03 µM in the assay with PC-3.

For `CCN(c1cccc(-n2ccnc2)c1)c1ccc(C#N)c(Cl)c1`, the half-inhibitory concentration (IC50) with L02 is 23.2 µM; in the assay on CWR22R, over 30 µM; in assay [1], 0.33 µM; with VCaP, over 30 µM; with PC-3, over 30 µM.

As for `Cc1ccc(-c2c(C)noc2C)cc1Nc1ccncc1`, the inhibition entry in assay [2] and in assay [3] was “Active” throughout. For the same compound, the IC50 in assay [1] amounted to 3.7 µM; in the assay on VCaP it was 1.97 µM.

`N#Cc1ccc(N2CCc3cc(-c4ccncc4)ccc3C2)cc1C(F)(F)F`: the 50% inhibitory concentration (IC50) with CWR22R was 6.94 µM; in assay [1], 0.98 µM; in the assay with VCaP, 3.5 µM.

With `CCN(c1ccc(C#N)c(Cl)c1)c1cc(-c2c(C)noc2C)ccc1C`, the IC50 in the assay with L02 was 8.67 µM; in the assay with CWR22R it was 2.99 µM; in assay [1], 0.19 µM; in the assay on VCaP, 1.2 µM; with PC-3, 4.84 µM.

Consider `N#Cc1ccc(N2CCc3cc(-c4cccnc4)ccc3C2)cc1C(F)(F)F`, for which the IC50 was determined as 4.79 µM in the assay with CWR22R, 0.76 µM in assay [1] and 2.53 µM in the assay on VCaP.

For `CCN(c1cccc(-n2ccnc2)c1)c1ccc(C#N)c(C(F)(F)F)c1`, the IC50 in the assay with CWR22R was 19 µM; in assay [1] it was 0.58 µM; with VCaP it was over 30 µM; in the assay on PC-3, over 30 µM.

Turning to `CCN(c1cccc(-c2ccccc2)c1)c1ccc(C#N)c(Cl)c1`, the IC50 in assay [1] turned out to be 1.29 µM.

For the compound `CCN(c1ccc(C#N)c(Cl)c1)c1cc(-n2ccnc2)ccc1C`, the IC50 is 15 µM in the assay with L02; over 30 µM with CWR22R; 0.32 µM in assay [1]; over 30 µM in the assay on VCaP; over 30 µM in the assay on PC-3.

As for `CCN(c1ccc(C#N)c(Cl)c1)c1cc(-c2cncnc2)ccc1C`, the inhibition entry in assay [2] and in assay [3] was “Active” each time. Moreover, the IC50 with CWR22R was over 30 µM; in assay [1], 0.4 µM; in the assay on VCaP it was 3.92 µM; with PC-3 it was over 30 µM.

With `CCN(c1ccncc1)c1cc(-c2c(C)noc2C)ccc1C`, the values for the IC50 (in assay [1]; with VCaP) were 2.88 µM and 2.01 µM, respectively.

Regarding `N#Cc1ccc(N2CCc3cc(-c4cccnc4)ccc32)cc1C(F)(F)F`, the IC50 in assay [1] stood at 1.24 µM.

Consider `N#Cc1ccc(N2CCc3cc(-c4cnc5ccccc5c4)ccc3C2)cc1C(F)(F)F`, for which the IC50 was 25.9 µM in the assay on CWR22R, 0.98 µM in assay [1], over 30 µM in the assay with VCaP and 25.1 µM in the assay on PC-3.

Consider `CCN(c1ccc(C#N)c(Cl)c1)c1cc(-c2ccoc2)ccc1C`, for which the IC50 in the assay with CWR22R was over 30 µM; in assay [1], 0.48 µM; in the assay with VCaP it was 4.01 µM; in the assay on PC-3, over 30 µM.

For `N#Cc1ccc(N2CCc3cc(-c4cnc5ccccc5c4)ccc32)cc1C(F)(F)F`, in assay [1], the IC50 was 11.5 µM.

For the compound `CCN(c1ccc(C#N)c(Cl)c1)c1cc(-c2ccnn2C)ccc1C`, the inhibition entry in assay [2] and in assay [3] was “Active” in each case. Moreover, the IC50 in the assay on L02 worked out at 6.23 µM; in the assay with CWR22R, 4.33 µM; in assay [1], 0.17 µM; in the assay on VCaP it was 1.67 µM; with PC-3 it was 7.29 µM.
